Activity calls are given as the source filed them. The rule behind the calls is not given here.
Legend:
[1] = target: T1, Free fatty acid receptor 1 (Homo sapiens, UniProt O14842); test: Agonist activity at human FFA1 receptor expressed in CHO cells assessed as increase in intracellular calcium flux at 100 nM by FLIPR assay relative to control; type: functional, cell-based
Outline: (§1)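 CHO cells stably expressing human FFA1 (NM_005303), seeded at 15 K cells/well and grown 16 h at 37 °C, 5% CO2. Calcium flux read by FLIPR Tetra. Response = (A−B)/(C−B)×100, with B vehicle and C 10 μM γ-linolenic acid. Mean of three independent experiments.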

[2] = test system: Mus musculus; test: Toxicity in overnight fasted ICR mouse assessed as hypoglycemia at 15 mg/kg, po measured at 30 to 180 mins; type: organism-based; settings: in vivo
Outline: (§2)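 Male ICR mice, 10 weeks old, fasted overnight, in 3 groups (n = 6). Single oral dose in 0.5% CMC. Tail-vein blood glucose measured by strips at 0, 30, 60, 90, 120 and 180 min. Mean ± SEM, Student's t test.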

[3] = 1-octanol-phosphate buffer partition coefficient, log D of the compound at 100 uM at pH 7.4 after 24 hrs by shake-flask method; type: physicochemical
Outline: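 Test compound at 100 μM final (from 10 mM DMSO stock) in 0.01 M phosphate buffer pH 7.4 and 1-octanol, shaken 700 rpm for 24 h, phases left 1 h to separate. Each phase analysed by HPLC in duplicate at 254 nm. LogD is the octanol/buffer peak-area ratio, corrected with two calibration points per compound per solvent. Three independent experiments.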

[4] = test system: Mus musculus; test: Antidiabetic activity in overnight fasted ICR mouse assessed as decrease in blood glucose level at 20 mg/kg, po administered glucose 30 mins post compound treatment measured at 15 to 120 mins by OGTT; type: functional, organism-based
Outline: (§3)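 Male ICR mice, 10 weeks old, fasted 12 h and randomized (n = 6). Compound given orally at 10, 20 or 40 mg/kg in 0.5% CMC, with 30% glucose (3 g/kg) orally 30 min later. Tail blood glucose measured by test strips at −30, 0, 15, 30, 45, 60 and 120 min. Student's t test vs vehicle.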

[5] = test system: Mus musculus; test: Antidiabetic activity in overnight fasted STZ-induced type 2 diabetic C57BL/6 mouse model assessed as decrease in blood glucose level at 20 mg/kg, po administered glucose 30 mins post compound treatment measured at 15 to 120 mins by OGTT; type: functional, organism-based
Outline: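 Male C57BL/6 mice on 45% fat diet for 4 weeks, then STZ 80 mg/kg ip, then high-fat diet 4 more weeks. Mice with fasting glucose ≥11.1 mmol/L were used, fasted 12 h (n = 6). Oral dose in 0.5% CMC, with 20% glucose (2 g/kg) orally 30 min later. Strip glucose read at −30, 0, 15, 30, 45, 60 and 120 min.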

[6] = target: T1, Free fatty acid receptor 1; test: Agonist activity at human FFA1 receptor expressed in CHO cells assessed as increase in intracellular calcium flux by FLIPR assay; type: functional, cell-based; outline: as §1
[7] = test system: Mus musculus; test: Antidiabetic activity in po dosed overnight fasted ICR mouse assessed as decrease in blood glucose level administered glucose 30 mins post compound treatment measured at 15 to 120 mins by OGTT; type: functional, organism-based; outline: as §3
[8] = test system: Mus musculus; test: Toxicity in overnight fasted ICR mouse assessed as hypoglycemia at 40 mg/kg, po measured at 30 to 180 mins; type: organism-based; settings: in vivo; outline: as §2

T1 sequence (O14842 whole entry): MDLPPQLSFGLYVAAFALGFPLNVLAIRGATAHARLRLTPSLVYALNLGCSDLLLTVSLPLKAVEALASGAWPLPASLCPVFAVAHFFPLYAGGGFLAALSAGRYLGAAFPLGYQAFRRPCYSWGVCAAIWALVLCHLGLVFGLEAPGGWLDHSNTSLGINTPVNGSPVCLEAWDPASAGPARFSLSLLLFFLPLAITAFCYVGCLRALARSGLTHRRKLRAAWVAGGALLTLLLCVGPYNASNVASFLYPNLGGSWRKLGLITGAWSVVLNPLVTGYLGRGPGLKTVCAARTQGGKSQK

| Activity [1] | logD at 24 h, 100 µM [3] | EC50 [6] | Structure (SMILES) | other results |
| --- | --- | --- | --- | --- |
| 35.2% |  |  | Cc1cc(OCC(C)C)cc(C)c1-c1cccc(COc2ccc(OCC(=O)O)c(F)c2)c1 |  |
|  |  |  | COc1ccc(Cl)cc1C(=O)NCCc1ccc(S(=O)(=O)NC(=O)NC2CCCCC2)cc1 [GLYBURIDE] | Activity [2]: Toxic |
|  | 2.43 |  | Cc1cc(OCCCS(C)(=O)=O)cc(C)c1-c1cccc(COc2ccc3c(c2)OC[C@H]3CC(=O)O)c1 | Activity [4]: Active; Activity [5]: Active |
| 44.3% | 2.37 | 110 nM | Cc1cc(O)cc(C)c1-c1cccc(COc2ccc(OCC(=O)O)c(F)c2)c1 |  |
| 18.4% |  |  | CC(=O)N(CC(=O)O)c1ccc(OCc2cccc(-c3c(C)cc(OCCCS(C)(=O)=O)cc3C)c2)cc1C |  |
| 61.3% | 1.63 | 43.6 nM | Cc1cc(OCCCS(C)(=O)=O)ccc1-c1cccc(COc2ccc(OCC(=O)O)c(F)c2)c1 | Activity [7]: Dose-dependent effect; Activity [8]: Non-toxic; Activity [5]: Active |
|  | 1.81 |  | Cc1cc(OCCCS(C)(=O)=O)cc(C)c1-c1cccc(COc2ccc(OCC(=O)O)c(F)c2)c1 |  |
| 36.3% |  |  | CC(=O)N(CC(=O)O)c1ccc(OCc2cccc(-c3c(C)cc(OCCCS(C)(=O)=O)cc3C)c2)cc1 |  |
| 36.9% |  |  | Cc1cc(OC(C)C)cc(C)c1-c1cccc(COc2ccc(OCC(=O)O)c(F)c2)c1 |  |
| 41.6% |  |  | CCCCOc1cc(C)c(-c2cccc(COc3ccc(OCC(=O)O)c(F)c3)c2)c(C)c1 |  |
| 18.4% |  |  | Cc1cc(OCC(=O)N2CCOCC2)cc(C)c1-c1cccc(COc2ccc(OCC(=O)O)c(F)c2)c1 |  |
| 58.4% | 3.2 | 49.7 nM | COc1cc(C)c(-c2cccc(COc3ccc(OCC(=O)O)c(F)c3)c2)c(C)c1 |  |
| 23.6% |  |  | Cc1cc(OCCOCc2ccccc2)cc(C)c1-c1cccc(COc2ccc(OCC(=O)O)c(F)c2)c1 |  |
| 13.5% |  |  | Cc1cc(OCC(=O)N(C)C)cc(C)c1-c1cccc(COc2ccc(OCC(=O)O)c(F)c2)c1 |  |
| 2.57% |  |  | Cc1cc(OCc2cccc(-c3c(C)cc(OCCCS(C)(=O)=O)cc3C)c2)ccc1N(CC(=O)O)C(=O)c1ccccc1 |  |
| 28.9% |  |  | Cc1cc(OCCCS(C)(=O)=O)cc(C)c1-c1cccc(COc2ccc(N(CC(=O)O)C(=O)c3ccoc3)cc2)c1 |  |
| 38% |  |  | COCCCOc1cc(C)c(-c2cccc(COc3ccc(OCC(=O)O)c(F)c3)c2)c(C)c1 |  |
| 47.9% | 3.64 | 106 nM | CCCOc1cc(C)c(-c2cccc(COc3ccc(OCC(=O)O)c(F)c3)c2)c(C)c1 |  |
| 44.4% | 2.73 | 110 nM | Cc1cc(OCCCO)cc(C)c1-c1cccc(COc2ccc(OCC(=O)O)c(F)c2)c1 |  |
| 26.4% |  |  | Cc1cc(OCc2ccccc2)cc(C)c1-c1cccc(COc2ccc(OCC(=O)O)c(F)c2)c1 |  |
| 48.7% | 3.15 | 104 nM | COCCOc1cc(C)c(-c2cccc(COc3ccc(OCC(=O)O)c(F)c3)c2)c(C)c1 |  |
| 53.1% | 3.48 | 65.9 nM | CCOc1cc(C)c(-c2cccc(COc3ccc(OCC(=O)O)c(F)c3)c2)c(C)c1 |  |
| 23.5% |  |  | Cc1cc(OCCCS(C)(=O)=O)cc(C)c1-c1cccc(COc2ccc(N(CC(=O)O)C(=O)c3ccccc3)cc2)c1 |  |

— ChEMBL document CHEMBL3627655, “Design, synthesis and biological activity of phenoxyacetic acid derivatives as novel free fatty acid receptor 1 agonists” (Bioorg Med Chem, 2015)
